Key:
P388 [1] = assay: Inhibition of P388 leukemia cells in mice, measured as percent treated to the control values with the number of 30 day survivors; assay type: functional, Mus musculus
Procedure, shortened: (§1)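 P388 leukemia implanted ip in mice; drug given ip on days 1 and 5 (ip/ip; D1,5), dosed in mg/kg per injection. Read-out is treated/control (T/C, %) with cures counted, reported at the optimal dose.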

P388 [2] = assay: Optimal dose per injection in mg/kg required to inhibit growth of P388 leukemia cells in mice; assay type: functional, Mus musculus; procedure, shortened: as §1
P388 [3] = assay: Activity against P388 leukemia cells in mice, by intraperitoneal dosing and net log tumor cell kill was reported; assay type: functional, Mus musculus
L1210 [4] = assay: Compound was tested in vitro against murine L1210 leukemia;IA means inactive; assay type: functional, cell-based, Mus musculus
L1210 [5] = assay: Compound was tested in vitro against murine L1210 leukemia; IA is inactive.; assay type: functional, cell-based, Mus musculus
P388 [6] = assay: Tested for activity against P388 leukemia cells in mice, by intraperitoneal dosing and percent treated to the control values with the number of 30 day survivors i; assay type: functional, Mus musculus
Procedure, shortened: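 P388 leukemia implanted intraperitoneally in mice. Compound given ip on days 1 and 5, as mg/kg per injection across a dose series. Read-out is median survival of treated mice as a percentage of untreated controls (T/C %), taken at the optimal dose, with cures noted.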

L1210 [7] = assay: Tested in vitro against murine L1210 leukemia.; assay type: functional, cell-based; details: Mus musculus
B16 [8] = assay: Optimal dose per injection in mg/kg required to inhibit growth of murine B-16 melanoma in vivo; assay type: functional, Mus musculus
Procedure, shortened: (§2)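 Murine B-16 melanoma in vivo: tumor implanted ip, compound given ip on days 1–9 (ip/ip; D1–9), dosed as mg/kg per injection. Activity expressed as T/C (%) plus number of cures, taken at the optimal dose.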

B16 [9] = assay: Tested for activity against murine B-16 melanoma in mice and percent treated to the control values with the number of 60 day survivors; assay type: functional, Mus musculus; procedure, shortened: as §2

SMILES	T/C (P388 [1])	Dose (P388 [2])	Activity (P388 [3])	IC50 (L1210 [4])	IC50 (L1210 [5])	T/C (P388 [6])	IC50 (L1210 [7])	Optimal dose (B16 [8])	T/C (B16 [9])
CCCCCCNc1ccc2c3c(nn2CCO)-c2ccccc2C(=O)c13	98%	100 mg/kg	-1.6	Not Active	–	–	–	–	–
CCN(CC)CCNc1cccc2c1C(=O)c1cccc3c1c-2nn3C.Cl	–	–	–	–	Not Active	–	–	–	–
CCN(CC)CCn1nc2c3c(cccc31)C(=O)c1c(NCCNCCO)cccc1-2.Cl	–	12.5 mg/kg	-1.3	–	–	117%	230 nM	–	–
CCN(CC)CCn1nc2c3c(c(NCCN)ccc31)C(=O)c1ccccc1-2.Cl	–	25 mg/kg	-1.5	–	–	104%	46 nM	–	–
CN(C)CCn1nc2c3c(c(NCCNCCO)ccc31)C(=O)c1c(O)ccc(O)c1-2.Cl	242%	12.5 mg/kg	6.5	–	–	–	120 nM	3 mg/kg	183%
COc1cccc2c1C(=O)c1c(O)c3c(c(O)c1C2=O)C[C@@](O)(C(=O)CO)C[C@@H]3O[C@H]1C[C@H](N)[C@H](O)[C@H](C)O1 [DOXORUBICIN]	225%	8 mg/kg	5.6	–	–	–	69 nM	1 mg/kg	434%
O=C1c2c(O)ccc(O)c2C(=O)c2c(NCCNCCO)ccc(NCCNCCO)c21 [MITOXANTRONE]	267%	3 mg/kg	>6.8	–	–	–	1.6 nM	0.6 mg/kg	265%
